Reference: ChEMBL document CHEMBL1141940, “N-[(3S)-1-benzylpyrrolidin-3-yl]-(2-thienyl)benzamides: human dopamine D4 ligands with high affinity for the 5-HT2A receptor” (Bioorg Med Chem Lett, 2005)
Values belong to the molecule of their own block, whether it stands above or below them.

Tests used:
[1] = target: T1, Adrenergic receptor alpha-1 (Rattus norvegicus, UniProt P15823+P23944+P43140); assay: Displacement of 7-methoxy-[3H]prazosin from adrenergic alpha-1 receptor in rat frontal cortex tissue; format: tissue-based
T1 sequence (P15823 whole entry): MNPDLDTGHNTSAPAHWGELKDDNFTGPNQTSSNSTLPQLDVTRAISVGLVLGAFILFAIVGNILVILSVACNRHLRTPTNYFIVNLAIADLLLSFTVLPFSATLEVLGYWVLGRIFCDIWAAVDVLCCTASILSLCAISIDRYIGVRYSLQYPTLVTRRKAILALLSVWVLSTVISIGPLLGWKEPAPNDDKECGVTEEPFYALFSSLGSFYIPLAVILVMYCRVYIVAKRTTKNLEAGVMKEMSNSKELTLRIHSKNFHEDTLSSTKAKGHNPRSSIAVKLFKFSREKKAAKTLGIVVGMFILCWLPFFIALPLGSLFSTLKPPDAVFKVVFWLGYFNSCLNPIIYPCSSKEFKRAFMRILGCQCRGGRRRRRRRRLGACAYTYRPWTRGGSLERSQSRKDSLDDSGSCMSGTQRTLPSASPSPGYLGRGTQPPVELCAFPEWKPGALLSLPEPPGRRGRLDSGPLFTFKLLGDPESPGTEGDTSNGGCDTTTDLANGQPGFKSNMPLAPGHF
T1 sequence (P23944 whole entry): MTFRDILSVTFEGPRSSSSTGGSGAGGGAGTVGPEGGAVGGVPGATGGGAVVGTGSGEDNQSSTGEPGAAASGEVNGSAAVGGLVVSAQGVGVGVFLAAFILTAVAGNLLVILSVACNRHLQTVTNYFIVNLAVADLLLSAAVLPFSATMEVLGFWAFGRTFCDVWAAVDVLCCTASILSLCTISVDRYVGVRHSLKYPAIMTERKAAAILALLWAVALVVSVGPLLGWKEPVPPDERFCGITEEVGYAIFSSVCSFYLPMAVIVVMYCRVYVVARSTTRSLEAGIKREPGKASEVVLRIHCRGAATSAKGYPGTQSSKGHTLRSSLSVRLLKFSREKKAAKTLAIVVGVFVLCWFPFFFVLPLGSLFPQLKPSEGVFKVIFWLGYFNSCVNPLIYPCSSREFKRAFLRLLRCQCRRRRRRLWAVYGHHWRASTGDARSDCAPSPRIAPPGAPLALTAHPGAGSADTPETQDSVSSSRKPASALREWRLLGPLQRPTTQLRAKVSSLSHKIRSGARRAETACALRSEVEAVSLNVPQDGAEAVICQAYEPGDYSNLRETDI
T1 sequence (P43140 whole entry): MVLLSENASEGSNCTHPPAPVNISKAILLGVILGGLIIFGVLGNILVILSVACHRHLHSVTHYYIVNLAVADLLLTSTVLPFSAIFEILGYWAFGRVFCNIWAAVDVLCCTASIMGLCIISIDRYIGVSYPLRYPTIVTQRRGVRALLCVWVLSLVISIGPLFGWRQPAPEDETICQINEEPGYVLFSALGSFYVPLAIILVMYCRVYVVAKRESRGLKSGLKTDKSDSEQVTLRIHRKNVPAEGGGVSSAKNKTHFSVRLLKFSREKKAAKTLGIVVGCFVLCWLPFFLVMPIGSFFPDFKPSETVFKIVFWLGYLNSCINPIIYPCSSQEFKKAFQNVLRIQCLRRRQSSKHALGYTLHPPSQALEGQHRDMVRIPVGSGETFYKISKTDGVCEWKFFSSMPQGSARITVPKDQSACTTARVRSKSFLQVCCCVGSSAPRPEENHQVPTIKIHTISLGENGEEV
How it was run: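 Rat frontal cortex tissue as receptor source, with 7-methoxy-[3H]prazosin as radioligand. Non-specific binding was defined with […]. Ki was obtained by Cheng–Prusoff transformation and reported as the mean of at least two independent determinations ± SEM.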

[2] = target: T2, 5-hydroxytryptamine receptor 2A (Homo sapiens, UniProt P28223); assay: Displacement of [3H]ketanserin from cloned human 5HT2A receptor in […] cells; format: cell-based
T2 sequence (P28223 whole entry): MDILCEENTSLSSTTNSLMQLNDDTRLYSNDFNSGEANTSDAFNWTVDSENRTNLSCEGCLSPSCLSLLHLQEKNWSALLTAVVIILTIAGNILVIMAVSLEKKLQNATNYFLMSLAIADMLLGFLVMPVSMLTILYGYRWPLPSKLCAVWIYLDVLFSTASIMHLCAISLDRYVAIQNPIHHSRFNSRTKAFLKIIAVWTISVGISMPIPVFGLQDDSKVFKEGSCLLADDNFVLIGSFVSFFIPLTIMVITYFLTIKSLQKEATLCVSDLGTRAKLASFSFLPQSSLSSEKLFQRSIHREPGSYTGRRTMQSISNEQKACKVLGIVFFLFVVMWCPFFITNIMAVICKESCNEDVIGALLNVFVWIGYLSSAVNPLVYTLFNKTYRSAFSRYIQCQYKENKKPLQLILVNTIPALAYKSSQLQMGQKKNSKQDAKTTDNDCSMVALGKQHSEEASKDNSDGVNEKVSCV
How it was run: (§1)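 […] cells stably transfected with cloned receptor: hD4 (D4.2 subtype) with [3H]spiperone, h5-HT2A with [3H]ketanserin. Non-specific binding was defined with methysergide. Ki came from Cheng–Prusoff conversion and is the mean of at least two independent determinations ± SEM.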

D(2) dopamine receptor [3] = target: T3, D(2) dopamine receptor (Homo sapiens, UniProt P14416); assay: Displacement of [3H]spiperone from human dopamine D2(short) receptor in rat pituitary GH4C1 cells; format: cell-based, Pituitary gland cell
T3 sequence (P14416 whole entry, canonical isoform): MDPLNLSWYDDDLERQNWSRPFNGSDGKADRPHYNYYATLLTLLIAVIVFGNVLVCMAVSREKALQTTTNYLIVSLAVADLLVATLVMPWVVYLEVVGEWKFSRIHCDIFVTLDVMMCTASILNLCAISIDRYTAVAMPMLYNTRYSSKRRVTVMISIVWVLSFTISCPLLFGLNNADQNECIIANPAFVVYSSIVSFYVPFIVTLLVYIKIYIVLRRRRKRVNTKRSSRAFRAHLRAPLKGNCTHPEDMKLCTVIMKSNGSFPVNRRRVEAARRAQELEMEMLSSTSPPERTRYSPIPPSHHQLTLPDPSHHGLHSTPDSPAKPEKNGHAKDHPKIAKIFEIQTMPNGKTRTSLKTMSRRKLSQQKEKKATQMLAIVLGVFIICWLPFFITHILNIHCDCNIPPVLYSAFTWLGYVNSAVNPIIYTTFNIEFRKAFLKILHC
How it was run: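 Rat pituitary GH4C1 cells stably expressing cloned hD2 (short isoform), with [3H]spiperone displacement. Non-specific binding was defined with […]. Ki was calculated by Cheng–Prusoff transformation.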

D(4) dopamine receptor = target: T4, D(4) dopamine receptor (Homo sapiens, UniProt P21917); assay: Displacement of [3H]spiperone from cloned human dopamine D4.2 receptor in […] cells; format: cell-based; how it was run: as §1
T4 sequence (P21917 whole entry): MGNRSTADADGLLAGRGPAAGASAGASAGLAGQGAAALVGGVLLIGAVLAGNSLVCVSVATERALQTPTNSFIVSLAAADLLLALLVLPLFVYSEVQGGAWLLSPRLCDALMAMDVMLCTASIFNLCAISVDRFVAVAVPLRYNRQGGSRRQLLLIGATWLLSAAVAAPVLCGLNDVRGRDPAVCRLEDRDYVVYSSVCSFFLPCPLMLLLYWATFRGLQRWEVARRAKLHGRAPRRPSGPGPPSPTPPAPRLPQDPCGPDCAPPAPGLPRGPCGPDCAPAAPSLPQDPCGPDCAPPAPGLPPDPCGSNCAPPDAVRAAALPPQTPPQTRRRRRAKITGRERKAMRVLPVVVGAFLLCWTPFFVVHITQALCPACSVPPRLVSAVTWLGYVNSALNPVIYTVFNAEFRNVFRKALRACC

[4] = target: T2, 5-hydroxytryptamine receptor 2A; assay: Inhibitory activity against cloned human 5HT2A receptor in […] cells at 100 nM; format: cell-based
D(2) dopamine receptor [5] = target: T3, D(2) dopamine receptor; assay: Inhibitory activity against human dopamine D2(short) receptor in rat pituitary GH4C1 cells at 100 nM; format: cell-based; conditions: Pituitary gland cell
[6] = target: T5, Adrenergic receptor alpha-1 (Rattus norvegicus) (UniProt P15823+P23944+P43140); assay: Inhibitory activity against adrenergic alpha1 receptor in rat frontal cortex tissue at 100 nM; format: tissue-based
[7] = target: T5, Adrenergic receptor alpha-1 (Rattus norvegicus); assay: Inhibitory activity against adrenergic alpha-1 receptor in rat frontal cortex tissue at 1 uM; format: tissue-based

Structure (SMILES): O=C(N[C@H]1CCN(Cc2ccccc2F)C1)c1ccc(-c2cccs2)cc1
- Ki [1]: 6900 nM
- inhibition [4]: 89%
- Ki (D(2) dopamine receptor [3]): 38000 nM
- Ki (D(4) dopamine receptor): 33 nM

Structure (SMILES): O=C(N[C@H]1CCN(Cc2ccc(OC(F)(F)F)cc2)C1)c1ccc(-c2cccs2)cc1
- Ki [1]: 16000 nM
- Ki [2]: 140 nM
- inhibition (D(2) dopamine receptor [5]): 7%
- Ki (D(4) dopamine receptor): 78 nM

Structure (SMILES): O=C(N[C@H]1CCN(Cc2ccc(OC(F)(F)F)cc2)C1)c1cccc(-c2cccs2)c1
- Ki [1]: 1200 nM
- Ki [2]: 5600 nM
- Ki (D(2) dopamine receptor [3]): 500 nM
- Ki (D(4) dopamine receptor): 52 nM

Structure (SMILES): O=C(N[C@H]1CCN(Cc2cccc(C(F)(F)F)c2)C1)c1ccc(-c2cccs2)cc1
- inhibition [4]: 76%
- inhibition (D(2) dopamine receptor [5]): 0%
- Ki (D(4) dopamine receptor): 22 nM
- inhibition [6]: 0%

Structure (SMILES): O=C(N[C@H]1CCN(Cc2ccccc2)C1)c1ccc(-c2cccs2)cc1
- Ki [2]: 1.8 nM

Structure (SMILES): O=C(N[C@H]1CCN(Cc2ccccc2)C1)c1cccc(-c2cccs2)c1
- Ki [2]: 460 nM

The next lines start with the values.

- Ki [1]: 420 nM
- Ki [2]: 14 nM
- Ki (D(2) dopamine receptor [3]): 1500 nM
- Ki (D(4) dopamine receptor): 5 nM
Structure (SMILES): O=C(N[C@H]1CCN(Cc2ccc(F)cc2)C1)c1ccc(-c2cccs2)cc1

- Ki [1]: 10000 nM
- Ki [2]: 16 nM
- Ki (D(2) dopamine receptor [3]): 18000 nM
- Ki (D(4) dopamine receptor): 14 nM
Structure (SMILES): O=C(N[C@H]1CCN(Cc2ccc(F)c(F)c2)C1)c1ccc(-c2cccs2)cc1

- Ki [1]: 5000 nM
- Ki [2]: 22 nM
- Ki (D(2) dopamine receptor [3]): 29000 nM
- Ki (D(4) dopamine receptor): 15 nM
Structure (SMILES): O=C(N[C@H]1CCN(Cc2ccc(Cl)c(Cl)c2)C1)c1ccc(-c2cccs2)cc1

- Ki [1]: 920 nM
- Ki [2]: 22 nM
- Ki (D(2) dopamine receptor [3]): 4460 nM
- Ki (D(4) dopamine receptor): 14 nM
Structure (SMILES): COc1cccc(CN2CC[C@H](NC(=O)c3ccc(-c4cccs4)cc3)C2)c1

- Ki [1]: 360 nM
- Ki [2]: 740 nM
- Ki (D(2) dopamine receptor [3]): 1300 nM
- Ki (D(4) dopamine receptor): 21 nM
Structure (SMILES): O=C(N[C@H]1CCN(Cc2ccc(C(F)(F)F)cc2)C1)c1cccc(-c2cccs2)c1

- Ki [1]: 220 nM
- Ki [2]: 1100 nM
- Ki (D(2) dopamine receptor [3]): 230 nM
- Ki (D(4) dopamine receptor): 16 nM
Structure (SMILES): O=C(N[C@H]1CCN(Cc2ccc(Cl)cc2)C1)c1cccc(-c2cccs2)c1

- Ki [1]: 400 nM
- inhibition [4]: 89%
- Ki (D(2) dopamine receptor [3]): 1800 nM
- Ki (D(4) dopamine receptor): 7 nM
Structure (SMILES): O=C(N[C@H]1CCN(Cc2ccc3c(c2)OCO3)C1)c1ccc(-c2cccs2)cc1

- inhibition [7]: 2%
- Ki [2]: 130 nM
- inhibition (D(2) dopamine receptor [5]): 7%
- Ki (D(4) dopamine receptor): 14 nM
Structure (SMILES): O=C(N[C@H]1CCN(Cc2ccc(C(F)(F)F)cc2)C1)c1ccc(-c2cccs2)cc1

- Ki [1]: 80 nM
- Ki [2]: 610 nM
- Ki (D(2) dopamine receptor [3]): 60 nM
- Ki (D(4) dopamine receptor): 4 nM
Structure (SMILES): Cc1ccc(CN2CC[C@H](NC(=O)c3cccc(-c4cccs4)c3)C2)cc1
